# Data from ChEMBL document CHEMBL1641427, “Arylsulfanyl pyrazolones block mutant SOD1-G93A aggregation. Potential application for the treatment of amyotrophic lateral sclerosis” (Bioorg Med Chem, 2011).
# Legend:
# [1] = Inhibition of SOD1 G93A mutant aggregation in rat PC12 cells by cytotoxicity protection assay; assay type: cell-based; details: PC-12
# [2] = Drug level in Tg6799 mouse brain measured per gram of tissue at 1 mg/kg, ip after 10 mins by LC-MS/MS analysis; assay type: ADME, organism-based; parameters: dose 1 mg/kg, route intraperitoneal; details: read-out: Drug uptake
# How it was run: (§1)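 Female Tg6799 mice (B6/SJL background), n=3, given 1 mg/kg i.p. in 60% PBS/40% DMSO (100 μL per 10 g) and killed at 10 min. Plasma collected by centrifugation. Brain PBS-perfused via left ventricle, excised, weighed and homogenized in acetonitrile with internal standard. Analyte measured by LC-MS/MS as ratio to internal standard; plasma in μg/mL, brain in μg/g. Brain/plasma ratio computed after μM conversion assuming brain density 1 g/mL. Mean ± SD.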
# [3] = Half life in mouse microsome by LC-MS/MS analysis; assay type: ADME, microsomes; details: for t1/2: microsomes
# [4] = system: Brain; assay: Effect of compound on Tg6799 mouse brain weight at 1 mg/kg, ip after 10 mins; assay type: ADME, organism-based; parameters: dose 1 mg/kg, route intraperitoneal; details: in vivo
# [5] = system: Mus musculus; assay: Brain area ratio in Tg6799 mouse at 1 mg/kg, ip after 10 mins by LC-MS/MS analysis; assay type: ADME, organism-based; parameters: dose 1 mg/kg, route intraperitoneal; details: in vivo; how it was run: as §1
# [6] = system: Plasma (Homo sapiens); assay: Ratio of AUC of compound to 4-ethylidene-1H-pyrazol-5(4H)-ones in human serum at 0.01 ug/ml plasma concentration
# [7] = system: Plasma (Homo sapiens); assay: Ratio of AUC of compound to 4-ethylidene-1H-pyrazol-5(4H)-ones in human serum at 0.50 ug/ml plasma concentration
# [8] = system: Plasma (Homo sapiens); assay: Ratio of AUC of compound to 4-ethylidene-1H-pyrazol-5(4H)-ones in human serum at 0.05 ug/ml plasma concentration
# [9] = system: Mus musculus; assay: Plasma area ratio in Tg6799 mouse at 1 mg/kg, ip after 10 mins by LC-MS/MS analysis; assay type: ADME, organism-based; parameters: dose 1 mg/kg, route intraperitoneal; details: in vivo; how it was run: as §1
# [10] = Ratio of AUC of compound to 4-ethylidene-1H-pyrazol-5(4H)-ones in pig brain at 0.50 ug/ml brain extract concentration; assay type: ADME, tissue-based, Sus scrofa; details: in vivo
# How it was run: (§2)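 Brain standards: analyte added to pig brain pieces (300–500 mg) with acetonitrile and internal standard at final 0.05, 0.10, 0.5 and 1.0 μg/mL (1 mL total). Homogenized, then 20 μL aliquot run by LC-MS/MS. Analyte/internal standard response taken. Triplicate.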
# [11] = Ratio of AUC of compound to 4-ethylidene-1H-pyrazol-5(4H)-ones in pig brain at 0.05 ug/ml brain extract concentration; assay type: ADME, tissue-based, Sus scrofa; details: in vivo; how it was run: as §2
# [12] = Intrinsic clearance in mouse microsome by LC-MS/MS analysis in presence of NADPH; assay type: ADME; details: mouse microsomes
# [13] = Ratio of AUC of compound to 4-ethylidene-1H-pyrazol-5(4H)-ones in pig brain at 0.10 ug/ml brain extract concentration; assay type: ADME, tissue-based, Sus scrofa; details: in vivo; how it was run: as §2
# [14] = Drug level in Tg6799 mouse plasma at 1 mg/kg, ip after 10 mins by LC-MS/MS analysis; assay type: ADME, organism-based; parameters: dose 1 mg/kg, route intraperitoneal; details: read-out: Drug uptake; how it was run: as §1
# [15] = Ratio of drug level in brain to plasma in Tg6799 mouse at 1 mg/kg, ip after 10 mins by LC-MS/MS analysis; assay type: ADME, organism-based; parameters: dose 1 mg/kg, route intraperitoneal; how it was run: as §1
# [16] = Intrinsic clearance in mouse microsome by LC-MS/MS analysis; assay type: ADME; details: mouse microsomes
# [17] = system: Plasma (Homo sapiens); assay: Ratio of AUC of compound to 4-ethylidene-1H-pyrazol-5(4H)-ones in human serum at 0.10 ug/ml plasma concentration
# [18] = Ratio of AUC of compound to 4-ethylidene-1H-pyrazol-5(4H)-ones in pig brain at 1 ug/ml brain extract concentration; assay type: ADME, tissue-based, Sus scrofa; details: in vivo; how it was run: as §2
# [19] = (§3) Ratio of permeability from basolateral to apical side to apical to basolateral side in human Caco2 cells; assay type: ADME, cell-based; details: Caco-2
# How it was run: (§4)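 Caco-2 cells were seeded on collagen-coated inserts and differentiated for 3 weeks, fed every 2 days. The donor side received 50 μM compound in HBSS with 10 mM HEPES and 1.98 g/L glucose, apical at pH 6.5 and basolateral at pH 7.4, for 2 h. Apical 100 μM Lucifer yellow checked monolayer integrity (<1%/2 h). Papp = dQ/dt/(C0·A), and the ratio is Papp(B→A)/Papp(A→B).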
# [20] = Stability of the compound in PBS assessed as compound remaining after 60 mins; assay type: physicochemical; details: read-out: Stability
# How it was run: (§5)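 Samples taken at 15 s and at 10, 20, 40 and 60 min, precipitated with acetonitrile containing haloperidol internal standard, then LC-MS/MS. Plasma/PBS response ratio fitted to a first-order exponential (1/Y weighting); T1/2 = ln2/k. PBS half-life from its own exponential fit.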
# [21] = system: Caco-2; assay: (§6) Permeability from basolateral to apical side of human Caco2 cells after 2 hrs; assay type: ADME, cell-based; details: caco-2, 2 h; how it was run: as §4
# [22] = system: Caco-2; assay: (§7) Permeability from apical to basolateral side of human Caco2 cells after 2 hrs; assay type: ADME, cell-based; details: caco-2, 2 h; how it was run: as §4
# [23] = system: Plasma; assay: Half life of the compound in mouse plasma at 5 uM; assay type: ADME, cell-free; how it was run: as §5
# [24] = Half life in human microsome by LC-MS/MS analysis; assay type: ADME; details: microsomes
# [25] = Aqueous solubility of the compound; assay type: physicochemical; details: buffer
# How it was run: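 DMSO stock 3-fold serially diluted at 100× final, then diluted into PBS to 1% DMSO final. Incubated 1 h at room temperature, inspected visually for precipitate and read at 450 nm. Solubility limit is the highest concentration neither cloudy nor above background absorbance (visual only for coloured compounds).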
# [26] = system: Caco-2; assay: as §3; assay type: ADME, cell-based; how it was run: as §4
# [27] = as §6; assay type: ADME, cell-based, Caco-2; details: Caco-2; how it was run: as §4
# [28] = as §7; assay type: ADME, cell-based, Caco-2; details: Caco-2; how it was run: as §4
Compound,EC50 [1],also measured
O=c1cc(CSc2ccc([N+](=O)[O-])cc2)[nH][nH]1,2.4 µM,
O=C1NN=C(CSc2ccccc2)/C1=C/c1ccccc1,> 32 µM,
Cc1ccc(SCC2=NN(c3ccccc3)C(=O)/C2=C\c2ccc(-c3cccc(C(F)(F)F)c3)o2)cc1,4.1 µM,
O=c1cc(CSc2ccccc2)[nH][nH]1,10.1 µM,
Cn1[nH]c(CSc2ccc(Cl)cc2)cc1=O,5.4 µM,
O=c1cc(CSc2ccc(Cl)cc2)[nH]n1-c1ccccc1,3.46 µM,
O=c1cc(CSc2cccc(Cl)c2)[nH][nH]1,1.11 µM,
CC(C)(C)c1ccc(SCc2cc(=O)[nH][nH]2)cc1,2.31 µM,
O=C1ON=C(CSc2ccccc2)/C1=C/c1ccccc1,165 µM,
O=c1cc(CSc2ccccc2Cl)[nH][nH]1,3.05 µM,
Cc1cc(SCc2cc(=O)[nH][nH]2)c(C)cc1Cl,0.4 µM,concentration at 10 min [2]: 360 ng/g; t1/2 [3]: 15 min; Activity [4]: 0.399 g; Ratio [5]: 0; Ratio AUC [6]: 0.068; Ratio AUC [7]: 1.58; Ratio AUC [8]: 0.304; Ratio [9]: 0; Ratio AUC [10]: 1.11; Ratio AUC [11]: 0.148; CLint scaled [12]: 14.5 L/h/kg; Ratio AUC [13]: 0.268; concentration at 10 min [14]: 1.96 µg/mL; Ratio [15]: 0.19; CLint scaled [16]: 3.78 L/h/kg; Ratio AUC [17]: 0.637; Ratio AUC [18]: 2.48
O=c1cc(CSc2ccccn2)[nH][nH]1,46 µM,
Cc1ccc(SCC2=NN(c3ccccc3)C(=O)/C2=C\C2=NCN=C2c2ccccc2)cc1,10 µM,
Cc1ccc(SCc2cc(=O)n(-c3nc(C)cc(C)n3)[nH]2)cc1,3.5 µM,
O=C1/C(=C\c2ccc(-c3cccc(C(F)(F)F)c3)o2)C(CSc2ccccc2)=NN1c1ccccc1,35 µM,
Cc1cc(SCc2cc(=O)[nH][nH]2)c(Cl)cc1Cl,0.55 µM,efflux ratio [19]: 0.1; remaining at 1 h [20]: 100%; Papp [21]: 4.6 nm/s; t1/2 [3]: 13 min; Papp [22]: 47 nm/s; t1/2 [23]: 16 min; t1/2 [24]: 39 min; solubility [25]: 56 µM
CC(=O)CC(c1ccccc1)c1c(O)c2ccccc2oc1=O (centres undefined) [WARFARIN],,CLint scaled [16]: 0.36 L/h/kg

Compound,EC50 [1],also measured
Cc1cc(SCC2=NNC(=O)/C2=C\N(C)C)c(C)cc1Cl,5.3 µM,
COc1ccc(SCc2cc(=O)[nH][nH]2)cc1,1.81 µM,
O=c1cc(CSc2c(Cl)cccc2Cl)[nH][nH]1,0.95 µM,
Cc1nnc(SCc2cc(=O)[nH][nH]2)s1,16 µM,
Cc1cc(C)nc(-n2[nH]c(CSc3nnc(C)s3)cc2=O)n1,6.7 µM,
O=c1cc(CSc2ccc(F)cc2)[nH][nH]1,3.44 µM,
O=c1cc(CSc2ccc(Br)cc2)[nH][nH]1,1.8 µM,
Cc1nnc(SCc2cc(=O)n(-c3nc4ccccc4s3)[nH]2)s1,44 µM,
O=c1cc(CSc2nnnn2-c2ccccc2)[nH]n1-c1ccccc1,6.6 µM,
CNC(=C[N+](=O)[O-])NCCSCc1ccc(CN(C)C)o1 [RANITIDINE],,Ratio [26]: 1; Papp B→A at 2 h [27]: 6 nm/s; Papp A→B at 2 h [28]: 6 nm/s
O=c1cc(CSc2cc(Cl)cc(Cl)c2)[nH][nH]1,0.17 µM,
O=c1cc(CSc2ccc(-c3ccccc3)cc2)[nH][nH]1,4.06 µM,
O=c1cc(CSc2ccc(Cl)cc2Cl)[nH][nH]1,1.15 µM,
Cc1cc(SCC2=NNC(=O)/C2=C\N(C)C)c(Cl)cc1Cl,0.9 µM,half-life ([3]; mouse microsomes): 4 min; CLint scaled [12]: 55.4 L/h/kg; CLint scaled [16]: 8.1 L/h/kg
Cc1ccc(SCc2cc(=O)[nH][nH]2)cc1,2 µM,
O=c1cc(CSc2ccc(Cl)c(Cl)c2)[nH][nH]1,1.89 µM,
O=c1cc(CSc2ccc(Cl)cc2)[nH][nH]1,1.93 µM,
